From ChEMBL document CHEMBL4184322, “Coupling of an Acyl Migration Prodrug Strategy with Bio-activation To Improve Oral Delivery of the HIV-1 Protease Inhibitor Atazanavir” (J Med Chem, 2018)
Values after ≈ are worked out from the molar mass of the structure shown.

Columns and labels:
[1] = Solubility of the compound in phosphate buffer at pH 6.5 at 25 degC by UPLC method; type: physicochemical
[2] = Half life of the compound in phosphate buffer at pH 6.5 at 37 degC after 24 hrs by UPLC method; type: physicochemical
[3] = Half life of the compound in 0.1 N aqueous HCl at pH 1 at 37 degC after 24 hrs by UPLC method; type: physicochemical
[4] = system: Rattus norvegicus; assay: Oral bioavailability in Sprague-Dawley rat assessed as atazanavir at 3 mg/kg equiv of atazanavir after 0.25 to 24 hrs by UPLC/MS/MS method relative to atazanavir; type: ADME, organism-based; details: in vivo
[5] = Solubility of the compound in acetate buffer at pH 4 at 25 degC by UPLC method; type: physicochemical
[6] = system: Rattus norvegicus; assay: Cmax in Sprague-Dawley rat assessed as atazanavir at 3 mg/kg, po equiv of atazanavir after 0.25 to 24 hrs by UPLC/MS/MS method; type: ADME, organism-based; parameters: dose 3 mg/kg, route oral; details: in vivo
[7] = system: Rattus norvegicus; assay: Tmax in Sprague-Dawley rat assessed as atazanavir at 3 mg/kg, po equiv of atazanavir after 0.25 to 24 hrs by UPLC/MS/MS method; type: ADME, organism-based; details: in vivo
[8] = Half life in rat whole blood at 1 uM after 5 to 90 mins by UPLC-MS/MS method; type: ADME, tissue-based
[9] = system: Rattus norvegicus; assay: Trough concentration in Sprague-Dawley rat assessed as atazanavir at 3 mg/kg, po equiv of atazanavir at 24 hrs by UPLC/MS/MS method; type: ADME, organism-based; details: in vivo
[10] = system: Rattus norvegicus; assay: AUClast in Sprague-Dawley rat assessed as atazanavir at 3 mg/kg, po equiv of atazanavir after 0.25 to 24 hrs by UPLC/MS/MS method; type: ADME, organism-based; parameters: time upper 24 hr, dose 3 mg/kg, time lower 0.25 hr, route oral; details: in vivo
[11] = Half life in rat hepatocytes at 1 uM after 5 to 120 mins by UPLC-MS/MS method; type: ADME, cell-based, Hepatocyte
[12] = Half life of the compound in acetate buffer at pH 4 at 37 degC after 24 hrs by UPLC method; type: physicochemical
[13] = system: Rattus norvegicus; assay: Ratio of AUClast in Sprague-Dawley rat at 3 mg/kg, po equiv of atazanavir to AUC in Sprague-Dawley rat assessed as atazanavir at 3 mg/kg, po equiv of atazanavir; type: ADME, organism-based; details: in vivo
[14] = Solubility of the compound in 0.1 N aqueous HCl at pH 1 at 25 degC by UPLC method; type: physicochemical
[15] = system: Rattus norvegicus; assay: AUClast in Sprague-Dawley rat at 3 mg/kg, po after 0.25 to 24 hrs by UPLC/MS/MS method; type: ADME, organism-based; parameters: time 0.25-24 hr, dose 3 mg/kg, route oral; details: in vivo
[16] = Trough concentration in Sprague-Dawley rat at 3 mg/kg, po at 24 hrs by UPLC/MS/MS method; type: ADME, organism-based; details: in vivo, read-out: Cmin
[17] = system: Rattus norvegicus; assay: Ratio of AUC in pentagastrin treated Sprague-Dawley rat at 10 mg/kg, po to AUC in famotidine treated Sprague-Dawley rat at 10 mg/kg, po; type: ADME, organism-based; details: in vivo
Outline: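 Oral suspension in 0.5% methyl cellulose / 99.5% water, given to rats whose gastric pH was modulated by pretreatment with pentagastrin or famotidine.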

[18] = Tmax in Sprague-Dawley rat at 3 mg/kg, po after 0.25 to 24 hrs by UPLC/MS/MS method; type: ADME, organism-based; details: in vivo
[19] = AUC (0 to 24 hrs) in famotidine treated Sprague-Dawley rat at 10 mg/kg, po by UPLC/MS/MS method; type: ADME, organism-based; parameters: dose 10 mg/kg, time < 24 hr, route oral; details: in vivo
Outline: (§1)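 Rat gastric-pH model: gastric pH raised with famotidine or lowered with pentagastrin before oral dosing […] as a suspension in 0.5% methyl cellulose / 99.5% water; plasma atazanavir (parent) AUC0–24 h determined.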

[20] = Efflux ratio of apparent permeability across basolateral to apical over apical to basolateral side in human Caco2 cells; type: ADME, cell-based; details: Caco-2
[21] = AUC (0 to 24 hrs) in Sprague-Dawley rat at 10 mg/kg, po by UPLC/MS/MS method; type: ADME, organism-based; parameters: dose 10 mg/kg, time < 24 hr, route oral; details: in vivo
[22] = system: Rattus norvegicus; assay: Cmax in Sprague-Dawley rat at 3 mg/kg, po after 0.25 to 24 hrs by UPLC/MS/MS method; type: ADME, organism-based; parameters: dose 3 mg/kg, route oral; details: in vivo
[23] = AUC (0 to 24 hrs) in pentagastrin treated Sprague-Dawley rat at 10 mg/kg, po by UPLC/MS/MS method; type: ADME, organism-based; parameters: dose 10 mg/kg, time < 24 hr, route oral; details: in vivo; outline: as §1
[24] = Apparent permeability across basolateral to apical side in human Caco2 cells; type: ADME, cell-based; details: Caco-2
[25] = Oral bioavailability in Sprague-Dawley rat at 3 mg/kg after 0.25 to 24 hrs by UPLC/MS/MS method; type: ADME, organism-based; details: in vivo
[26] = Apparent permeability across apical to basolateral side in human Caco2 cells; type: ADME, cell-based; details: Caco-2

Structure (SMILES)	solubility [1] [µg/mL]	half-life [2] [h]	half-life [3] [h]	F [4] [%]	solubility [5] [µg/mL]	Cmax [6] [nM]	Tmax [7] [h]	half-life at 1 µM [8] [h]	AUClast [10] [µM·h]	half-life at 1 µM [11] [h]	half-life [12] [h]	Ratio AUC [13]	solubility [14] [µg/mL]	efflux ratio [20]	Papp B→A [24] [×10⁻⁶ cm/s]	other results
COC(=O)N[C@H](C(=O)NN(Cc1ccc(-c2ccccn2)cc1)C[C@H](OC(=O)[C@@H](NC(=O)OC)C(C)(C)C)[C@H](Cc1ccccc1)NC(=O)OCc1oc(=O)oc1C)C(C)(C)C	< 1	120	> 500	10.1	< 1	180	1.3	< 0.0833	0.194	< 0.0833	> 500	0.1	> 1800	–	–	concentration ([9]; read-out: Cmin): 0.3 nM
COC(=O)N[C@H](C(=O)N[C@@H](Cc1ccccc1)[C@@H](O)CN(Cc1ccc(-c2ccccn2)cc1)NC(=O)[C@@H](NC(=O)OC)C(C)(C)C)C(C)(C)C [ATAZANAVIR]	< 1	> 500	> 500	–	< 1	–	–	> 2	–	0.467	> 500	–	1690 (≈ 2400 µM)	> 31	47	AUClast [15]: 0.384 µM·h; concentration at 24 h [16]: 0.25 nM; Ratio AUC [17]: 492; Tmax [18]: 0.5 h; AUC(0-t) at 24 h [19]: 0.005 µM·h; AUC(0-t) at 24 h [21]: 0.24 µM·h; Cmax [22]: 266 nM; AUC(0-t) at 24 h [23]: 2.46 µM·h; bioavailability [25]: 20%
COC(=O)N[C@H](C(=O)NN(Cc1ccc(-c2ccccn2)cc1)C[C@H](OC(=O)[C@@H](NC(=O)OC)C(C)(C)C)[C@@H](N)Cc1ccccc1)C(C)(C)C.Cl.Cl	–	6.6	376	0.83	> 400	8	0.4	> 2	0.016	1.32	334	4.9	> 900	15	34.8	Cmin ([9]; BLD = below limit of detection): Bld; Papp A→B [26]: 2.3 ×10⁻⁶ cm/s
